# Assay results pooled from the literature.
# Lines come from different studies, so protocols differ.
SMILES,cell line,observed,technique,concentration,time,quantity,value
CCc1cccc(CN2CCc3cc(O)c(OC)cc3C2)c1,DU-145,cell growth or viability,WST-1,,96 h,GI50,> 100000 nM
FC(F)(F)c1ccc(C(c2c[nH]c3ccccc23)c2c[nH]c3ccccc23)cc1,DU-145,cell growth or viability,MTT,100 µM,48 h,inhibition,95%
COc1ccc2c(N(C)c3ccc(/C(C)=N/OCCN)cc3)c3c(Cl)coc3nc2c1,LNCaP,cell migration,,1 µM,24 h,inhibition,70%
COc1cc2c(cc1O)CCN(Cc1cccc(O)c1)C2,DU-145,cell growth or viability,WST-1,,96 h,GI50,> 100000 nM
COc1ccc(-c2ccc(-c3ccc(C(=N)N)nc3)s2)cc1Cl,SF-295,cell growth or viability,SRB,,,GI50,1800 nM
Cc1cccc2c(C(c3ccc(/C=C/C(=O)O)s3)c3c[nH]c4c(C)cccc34)c[nH]c12,DU-145,cell growth or viability,MTT,100 µM,48 h,inhibition,78%
C[C@@H](NC(=O)[C@H](CCCCNC(=O)C(F)(F)F)NS(C)(=O)=O)C(=O)N[C@@H](CCCNC(=N)N)C(N)=O,Jurkat,cell growth or viability,MTT,,72 h,EC50,21.2 to 28.1 µM
O=C(O)/C=C/c1cccc(C(c2c[nH]c3ccccc23)c2c[nH]c3ccccc23)c1,DU-145,cell growth or viability,MTT,100 µM,48 h,inhibition,28%
COc1cc2c(cc1OS(N)(=O)=O)CCN(S(=O)(=O)c1ccccc1OC)C2,DU-145,cell growth or viability,WST-1,,96 h,GI50,> 100000 nM
COc1ccc(-c2ccc(-c3ccc(C(=N)N)nc3)s2)cc1,SF-295,cell growth or viability,SRB,,,GI50,1710 nM
O=C(O)c1ccc(C(c2c[nH]c3ccccc23)c2c[nH]c3ccccc23)cc1,DU-145,cell growth or viability,MTT,100 µM,48 h,inhibition,34%
CC(C)C[C@H](NC(=O)[C@H](Cc1ccccc1)NC(=O)c1cnccn1)B(O)O,MOLT-4,cell growth or viability,ATP luminescence,,,IC50,3.7 nM
Cn1cc(C(c2ccc(C(=O)O)cc2)c2cn(C)c3ccccc23)c2ccccc21,LNCaP,cell growth or viability,MTT,100 µM,48 h,inhibition,95%
COc1cccc(Oc2ccccc2NC(=O)CNC(=O)c2cccc3ccccc23)c1,SF-295,cell growth or viability,SRB,,48 h,GI50,112 nM
COc1cc2c(cc1OS(N)(=O)=O)CCN(Cc1cccc([N+](=O)[O-])c1)C2,DU-145,cell growth or viability,WST-1,,96 h,GI50,3030 nM
COc1cc(Nc2nccc(-c3cnn4nc(OC)ccc34)n2)cc(C(F)(F)F)c1,MOLT-4,cell growth or viability,ATP luminescence,,,IC50,270 nM
